Test results as given in ChEMBL document CHEMBL3994610, “A Macrocyclic Agouti-Related Protein/[Nle4,DPhe7]α-Melanocyte Stimulating Hormone Chimeric Scaffold Produces Subnanomolar Melanocortin Receptor Ligands” (J Med Chem, 2017).
Square brackets hold non-standard residues; d marks the D form. Peptide text beside a SMILES is read from it. Dap = NC[C@H](N)C(=O)O

Assays:
[1] = molecular target: Melanocortin receptor 3 (Homo sapiens) (UniProt P41968); experiment: Agonist activity at human MC3R expressed in CHO cells assessed as increase in IBMX-induced cAMP accumulation at 10 uM after 45 mins by [125I]cAMP flash plate assay relative to MT-2
Mus musculus [2] = species on record: Mus musculus; experiment: Selectivity ratio of EC50 for mouse MC3R to EC50 for mouse MC4R
Mus musculus [3] = species on record: Mus musculus; experiment: Selectivity ratio of EC50 for mouse MC3R to EC50 for mouse MC5R
[4] = molecular target: Melanocortin receptor 3 (Mus musculus) (UniProt P33033); experiment: Agonist activity at mouse MC3R expressed in HEK293 cells assessed as increase in forskolin-induced cAMP accumulation at 100 uM preincubated for 2 hrs followed by biotinylated cAMP addition and subsequent incubation for 2 hrs by AlphaScreen assay relative to NDP-MSH; format: functional, cell-based
Procedure, shortened: (§1)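 HEK293 cells stably expressing mouse MC1R, MC3R, MC4R or MC5R, at 70-90% confluence, were detached with Versene at 37 °C and plated at 10,000 cells/well. Stimulation buffer was HBSS with 5 mM HEPES, 0.5 mM IBMX and 0.1% BSA, pH 7.4, plus anti-cAMP acceptor beads. Peptide from 10^-2 M DMSO stock was added and incubated 2 hr in the dark at room temperature. Forskolin at 10^-4 M was the reference stimulus.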

Mus musculus [5] = species on record: Mus musculus; experiment: Selectivity ratio of EC50 for mouse MC3R to EC50 for mouse MC1R
[6] = molecular target: Melanocortin receptor 4 (Mus musculus) (UniProt P56450); experiment: Agonist activity at mouse MC4R expressed in HEK293 cells assessed as increase in forskolin-induced cAMP accumulation at 100 uM preincubated for 2 hrs followed by biotinylated cAMP addition and subsequent incubation for 2 hrs by AlphaScreen assay relative to NDP-MSH; format: functional, cell-based
Procedure, shortened: as §1

Mus musculus [7] = species on record: Mus musculus; experiment: Selectivity ratio of EC50 for mouse MC4R to EC50 for mouse MC3R
Melanocortin receptor 3 = Melanocortin receptor 3 (Mus musculus, UniProt P33033); experiment: Agonist activity at mouse MC3R expressed in HEK293 cells assessed as increase in forskolin-induced cAMP accumulation preincubated for 2 hrs followed by biotinylated cAMP addition and subsequent incubation for 2 hrs by AlphaScreen assay; format: functional, cell-based
Procedure, shortened: as §1

[8] = molecular target: Melanocortin receptor 5 (Mus musculus) (UniProt P41149); experiment: Agonist activity at mouse MC5R expressed in HEK293 cells assessed as increase in forskolin-induced cAMP accumulation at 100 uM preincubated for 2 hrs followed by biotinylated cAMP addition and subsequent incubation for 2 hrs by AlphaScreen assay relative to NDP-MSH; format: functional, cell-based
Procedure, shortened: as §1

[9] = molecular target: Melanocyte-stimulating hormone receptor (Mus musculus) (UniProt Q01727); experiment: Agonist activity at mouse MC1R expressed in HEK293 cells assessed as increase in forskolin-induced cAMP accumulation at 100 uM preincubated for 2 hrs followed by biotinylated cAMP addition and subsequent incubation for 2 hrs by AlphaScreen assay relative to NDP-MSH; format: functional, cell-based
Procedure, shortened: as §1

Melanocortin receptor 5 = Melanocortin receptor 5 (Mus musculus, UniProt P41149); experiment: Agonist activity at mouse MC5R expressed in HEK293 cells assessed as increase in forskolin-induced cAMP accumulation preincubated for 2 hrs followed by biotinylated cAMP addition and subsequent incubation for 2 hrs by AlphaScreen assay; format: functional, cell-based
Procedure, shortened: as §1

Mus musculus [10] = species on record: Mus musculus; experiment: Selectivity ratio of EC50 for mouse MC4R to EC50 for mouse MC1R
Mus musculus [11] = species on record: Mus musculus; experiment: Selectivity ratio of EC50 for mouse MC5R to EC50 for mouse MC1R

Sequence of Melanocortin receptor 3 (P33033 whole entry): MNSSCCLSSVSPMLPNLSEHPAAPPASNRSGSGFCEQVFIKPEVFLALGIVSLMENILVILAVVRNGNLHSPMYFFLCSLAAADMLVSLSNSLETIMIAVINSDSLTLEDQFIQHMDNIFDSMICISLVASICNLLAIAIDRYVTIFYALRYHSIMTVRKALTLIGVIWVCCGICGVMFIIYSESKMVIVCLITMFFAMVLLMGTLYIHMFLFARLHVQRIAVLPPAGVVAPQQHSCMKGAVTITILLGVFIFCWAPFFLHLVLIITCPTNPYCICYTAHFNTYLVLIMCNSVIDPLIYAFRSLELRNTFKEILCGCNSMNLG
Sequence of Melanocortin receptor 3 (Mus musculus) (P33033 whole entry): as above
Sequence of Melanocyte-stimulating hormone receptor (Mus musculus) (Q01727 whole entry, looked up): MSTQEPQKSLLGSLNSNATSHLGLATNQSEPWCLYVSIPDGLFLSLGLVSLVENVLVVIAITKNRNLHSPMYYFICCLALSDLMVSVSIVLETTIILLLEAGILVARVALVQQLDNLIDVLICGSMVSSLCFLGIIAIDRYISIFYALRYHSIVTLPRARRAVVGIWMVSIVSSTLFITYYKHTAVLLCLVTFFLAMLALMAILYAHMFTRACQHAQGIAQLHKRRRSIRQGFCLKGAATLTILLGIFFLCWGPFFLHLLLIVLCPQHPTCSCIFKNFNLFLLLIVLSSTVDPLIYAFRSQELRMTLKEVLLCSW
Sequence of Melanocortin receptor 4 (Mus musculus) (P56450 whole entry): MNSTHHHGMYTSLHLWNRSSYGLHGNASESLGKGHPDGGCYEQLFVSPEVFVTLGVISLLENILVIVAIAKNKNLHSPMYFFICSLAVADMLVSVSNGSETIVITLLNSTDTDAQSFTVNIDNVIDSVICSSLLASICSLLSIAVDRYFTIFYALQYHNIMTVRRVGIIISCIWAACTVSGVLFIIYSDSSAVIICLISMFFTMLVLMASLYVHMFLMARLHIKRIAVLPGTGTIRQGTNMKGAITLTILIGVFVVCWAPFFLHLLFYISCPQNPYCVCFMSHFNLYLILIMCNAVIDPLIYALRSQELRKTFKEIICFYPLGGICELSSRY
Sequence of Melanocortin receptor 3 (Homo sapiens) (P41968 whole entry, looked up): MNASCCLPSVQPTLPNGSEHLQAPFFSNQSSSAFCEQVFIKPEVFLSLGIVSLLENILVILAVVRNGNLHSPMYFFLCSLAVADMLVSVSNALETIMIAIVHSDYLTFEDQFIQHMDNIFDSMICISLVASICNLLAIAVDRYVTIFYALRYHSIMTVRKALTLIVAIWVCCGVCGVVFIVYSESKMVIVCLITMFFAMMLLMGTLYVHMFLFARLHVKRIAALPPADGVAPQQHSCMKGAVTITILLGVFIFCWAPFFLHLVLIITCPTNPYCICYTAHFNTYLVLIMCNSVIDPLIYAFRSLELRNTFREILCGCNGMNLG
Sequence of Melanocortin receptor 5 (Mus musculus) (P41149 whole entry): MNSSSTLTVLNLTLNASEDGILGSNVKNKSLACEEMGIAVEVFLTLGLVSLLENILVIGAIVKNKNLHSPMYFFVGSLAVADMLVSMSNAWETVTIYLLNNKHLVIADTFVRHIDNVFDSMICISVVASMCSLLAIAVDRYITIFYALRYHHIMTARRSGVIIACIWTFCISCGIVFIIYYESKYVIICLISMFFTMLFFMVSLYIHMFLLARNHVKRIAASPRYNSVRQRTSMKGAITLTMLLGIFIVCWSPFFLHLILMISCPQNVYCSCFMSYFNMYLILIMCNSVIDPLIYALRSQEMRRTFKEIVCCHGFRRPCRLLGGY
Sequence of Melanocortin receptor 5 (P41149 whole entry): as above

SMILES	Ratio EC50 (Mus musculus [3])	Activity [4] [%]	Ratio EC50 (Mus musculus [5])	Activity [6] [%]	also measured
CCCC[C@H](NC(C)=O)C(=O)N[C@H]1CC(=O)NCCCC[C@@H](C(=O)N2CCC[C@H]2C(=O)N[C@H](C(N)=O)C(C)C)NC(=O)[C@H](Cc2c[nH]c3ccccc23)NC(=O)[C@H](CCCNC(=N)N)NC(=O)[C@@H](Cc2ccccc2)NC(=O)[C@@H]2CCCN2C1=O					Efficacy [1]: 12%
C[C@@H]1NC(=O)[C@H](CC(N)=O)NC(=O)[C@H](Cc2c[nH]c3ccccc23)NC(=O)[C@H](CCCNC(=N)N)NC(=O)[C@@H](Cc2ccccc2)NC(=O)[C@H](Cc2cnc[nH]2)NC(=O)[C@@H]2CCCN2C(=O)[C@H]2CCCN2C(=O)[C@H](Cc2ccccc2)NC1=O (cyclo(H[dF]RWNAF[dP]P))					Ratio EC50 (Mus musculus [2]): 23
C[C@@H]1NC(=O)[C@H](CN)NC(=O)[C@H](Cc2c[nH]c3ccccc23)NC(=O)[C@H](CCCNC(=N)N)NC(=O)[C@@H](Cc2ccccc2)NC(=O)[C@H](Cc2cnc[nH]2)NC(=O)[C@@H]2CCCN2C(=O)[C@H]2CCCN2C1=O (cyclo(H[dF]RW[Dap]A[dP]P))	> 100				Ratio EC50 (Mus musculus [2]): 25
N=C(N)NCCC[C@@H]1NC(=O)[C@@H](Cc2ccccc2)NC(=O)[C@H](Cc2cnc[nH]2)NC(=O)[C@@H]2CCCN2C(=O)[C@H]2CCCN2C(=O)[C@H](CN)NC(=O)[C@H](Cc2c[nH]c3ccccc23)NC1=O (cyclo(H[dF]RW[Dap][dP]P))	> 100	65	> 100		
N=C(N)NCCC[C@@H]1NC(=O)[C@@H](Cc2ccccc2)NC(=O)[C@H](Cc2cnc[nH]2)NC(=O)[C@@H]2CCCN2C(=O)[C@H]2CCCN2C(=O)[C@H](Cc2c[nH]c3ccccc23)NC1=O (cyclo(H[dF]RW[dP]P))		60		65	
C[C@@H]1NC(=O)[C@H](CC(N)=O)NC(=O)[C@H](Cc2c[nH]c3ccccc23)NC(=O)[C@H](CCCNC(=N)N)NC(=O)[C@@H](Cc2ccccc2)NC(=O)[C@@H]2CCCN2C(=O)[C@H]2CCCN2C(=O)[C@H](Cc2ccccc2)NC1=O (cyclo(P[dF]RWNAF[dP]))	> 1000	45	> 100		Ratio EC50 (Mus musculus [7]): > 300
C[C@@H]1NC(=O)[C@H](CC(N)=O)NC(=O)[C@H](Cc2c[nH]c3ccccc23)NC(=O)[C@H](CCCNC(=N)N)NC(=O)[C@@H](Cc2ccccc2)NC(=O)[C@@H]2CCCN2C(=O)[C@H]2CCCN2C1=O (cyclo(P[dF]RWNA[dP]))	> 1000	55	> 100		Ratio EC50 (Mus musculus [7]): > 100
N=C(N)NCCC[C@@H]1NC(=O)[C@@H](Cc2ccccc2)NC(=O)[C@@H]2CCCN2C(=O)[C@H]2CCCN2C(=O)[C@H](CC(N)=O)NC(=O)[C@H](Cc2c[nH]c3ccccc23)NC1=O (cyclo(P[dF]RWN[dP]))			> 2500	85	EC50 (Melanocortin receptor 3): > 100 µM; Activity [8]: 25%; Activity [9]: 85%
C[C@@H]1NC(=O)[C@H](CN)NC(=O)[C@H](Cc2c[nH]c3ccccc23)NC(=O)[C@H](CCCNC(=N)N)NC(=O)[C@@H](Cc2ccccc2)NC(=O)[C@@H]2CCCN2C(=O)[C@H]2CCCN2C(=O)[C@H](Cc2ccccc2)NC1=O (cyclo(P[dF]RW[Dap]AF[dP]))		70			Activity [9]: 45%
C[C@@H]1NC(=O)[C@H](CN)NC(=O)[C@H](Cc2c[nH]c3ccccc23)NC(=O)[C@H](CCCNC(=N)N)NC(=O)[C@@H](Cc2ccccc2)NC(=O)[C@@H]2CCCN2C(=O)[C@H]2CCCN2C1=O (cyclo(P[dF]RW[Dap]A[dP]))	> 1000	70			Ratio EC50 (Mus musculus [7]): > 300
N=C(N)NCCC[C@@H]1NC(=O)[C@@H](Cc2ccccc2)NC(=O)[C@@H]2CCCN2C(=O)[C@H]2CCCN2C(=O)[C@H](CN)NC(=O)[C@H](Cc2c[nH]c3ccccc23)NC1=O (cyclo(P[dF]RW[Dap][dP]))			> 500	35	EC50 (Melanocortin receptor 3): > 100 µM; EC50 (Melanocortin receptor 5): > 100 µM; Activity [9]: 75%; Ratio EC50 (Mus musculus [10]): > 500; Ratio EC50 (Mus musculus [11]): > 500
N=C(N)NCCC[C@@H]1NC(=O)[C@@H](Cc2ccccc2)NC(=O)[C@@H]2CCCN2C(=O)[C@H]2CCCN2C(=O)[C@H](Cc2c[nH]c3ccccc23)NC1=O (cyclo(P[dF]RW[dP]))				50	EC50 (Melanocortin receptor 3): > 100 µM
